Laboratory results taken from ChEMBL document CHEMBL3861952, “Donepezil-like multifunctional agents: Design, synthesis, molecular modeling and biological evaluation” (Eur J Med Chem, 2016).

Columns and labels:
Cholinesterase [1] = target: T1, Cholinesterase (Homo sapiens, UniProt P06276); assay: Inhibition of human recombinant BuChE expressed in HEK293 cells using S-butyrylthiocholine iodide as substrate preincubated for 30 mins followed by substrate addition measured after 30 mins by Ellman's method
T1 sequence (P06276 whole entry): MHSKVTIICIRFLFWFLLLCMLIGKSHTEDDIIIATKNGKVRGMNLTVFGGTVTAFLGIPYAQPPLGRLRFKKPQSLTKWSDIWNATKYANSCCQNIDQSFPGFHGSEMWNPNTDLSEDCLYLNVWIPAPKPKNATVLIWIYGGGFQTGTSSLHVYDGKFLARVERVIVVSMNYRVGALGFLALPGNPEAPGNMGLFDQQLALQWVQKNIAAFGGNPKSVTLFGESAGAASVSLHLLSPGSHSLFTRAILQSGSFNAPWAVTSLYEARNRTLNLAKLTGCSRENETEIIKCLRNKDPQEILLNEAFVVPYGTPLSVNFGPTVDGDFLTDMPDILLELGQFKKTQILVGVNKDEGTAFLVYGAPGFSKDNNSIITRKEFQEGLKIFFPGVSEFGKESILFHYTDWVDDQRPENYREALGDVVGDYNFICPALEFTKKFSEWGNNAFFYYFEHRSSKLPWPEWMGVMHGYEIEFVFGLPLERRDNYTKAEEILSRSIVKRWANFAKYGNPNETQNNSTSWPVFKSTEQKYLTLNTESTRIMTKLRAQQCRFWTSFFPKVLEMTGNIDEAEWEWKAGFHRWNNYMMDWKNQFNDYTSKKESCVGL
Method in brief: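 Ellman assay in 0.1 M phosphate buffer pH 8.0 with 0.05 U/mL BuChE and 0.35 mM DTNB. Serial inhibitor dilutions pre-incubated 30 min at 37 °C, then 0.5 mM S-butyrylthiocholine iodide (final) added. Reaction followed at least 30 min at 405 nm. IC50 from dose-response curves; mean ± S.E.M., at least three experiments in triplicate.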

[2] = target: T2, Amine oxidase [flavin-containing] A (Homo sapiens, UniProt P21397); assay: Inhibition of human recombinant MAOA using p-tyramine as substrate preincubated for 30 mins followed by substrate addition measured for 1 hr by horse-radish peroxidase/amplex red-based fluorometric method
T2 sequence (P21397 whole entry): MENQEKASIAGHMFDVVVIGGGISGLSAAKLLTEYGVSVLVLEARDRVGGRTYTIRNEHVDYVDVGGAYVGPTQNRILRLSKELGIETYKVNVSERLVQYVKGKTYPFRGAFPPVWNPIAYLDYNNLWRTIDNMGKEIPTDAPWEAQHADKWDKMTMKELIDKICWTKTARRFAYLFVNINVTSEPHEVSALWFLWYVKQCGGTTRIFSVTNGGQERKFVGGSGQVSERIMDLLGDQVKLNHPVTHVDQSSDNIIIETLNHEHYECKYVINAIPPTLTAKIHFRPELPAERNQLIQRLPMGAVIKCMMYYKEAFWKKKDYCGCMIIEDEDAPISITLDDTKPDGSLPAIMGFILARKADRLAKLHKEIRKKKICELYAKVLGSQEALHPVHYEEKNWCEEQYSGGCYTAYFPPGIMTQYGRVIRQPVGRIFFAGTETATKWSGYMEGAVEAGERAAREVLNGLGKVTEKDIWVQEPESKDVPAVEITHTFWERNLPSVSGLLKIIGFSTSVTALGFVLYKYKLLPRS

[3] = target: T3, Amine oxidase [flavin-containing] B (Homo sapiens, UniProt P27338); assay: Inhibition of human recombinant MAOB using p-tyramine as substrate preincubated for 30 mins followed by substrate addition measured for 1 hr by horse-radish peroxidase/amplex red-based fluorometric method
T3 sequence (P27338 whole entry): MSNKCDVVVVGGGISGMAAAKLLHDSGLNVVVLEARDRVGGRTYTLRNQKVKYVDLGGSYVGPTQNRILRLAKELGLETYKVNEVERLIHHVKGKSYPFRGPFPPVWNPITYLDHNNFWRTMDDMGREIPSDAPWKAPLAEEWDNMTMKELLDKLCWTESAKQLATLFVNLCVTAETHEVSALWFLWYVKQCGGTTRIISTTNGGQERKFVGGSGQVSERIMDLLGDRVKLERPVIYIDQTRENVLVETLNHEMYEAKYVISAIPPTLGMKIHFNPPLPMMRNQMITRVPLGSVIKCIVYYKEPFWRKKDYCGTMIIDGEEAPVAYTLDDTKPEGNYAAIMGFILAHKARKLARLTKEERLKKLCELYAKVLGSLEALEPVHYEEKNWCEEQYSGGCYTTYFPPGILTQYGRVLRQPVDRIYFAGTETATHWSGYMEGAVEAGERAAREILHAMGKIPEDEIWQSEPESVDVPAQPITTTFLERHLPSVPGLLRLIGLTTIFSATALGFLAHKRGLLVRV

Acetylcholinesterase [4] = target: T4, Acetylcholinesterase (Homo sapiens, UniProt P22303); assay: Inhibition of human recombinant AChE expressed in HEK293 cells using acetylthiocholine iodide as substrate preincubated for 30 mins followed by substrate addition measured after 30 mins by Ellman's method
T4 sequence (P22303 whole entry): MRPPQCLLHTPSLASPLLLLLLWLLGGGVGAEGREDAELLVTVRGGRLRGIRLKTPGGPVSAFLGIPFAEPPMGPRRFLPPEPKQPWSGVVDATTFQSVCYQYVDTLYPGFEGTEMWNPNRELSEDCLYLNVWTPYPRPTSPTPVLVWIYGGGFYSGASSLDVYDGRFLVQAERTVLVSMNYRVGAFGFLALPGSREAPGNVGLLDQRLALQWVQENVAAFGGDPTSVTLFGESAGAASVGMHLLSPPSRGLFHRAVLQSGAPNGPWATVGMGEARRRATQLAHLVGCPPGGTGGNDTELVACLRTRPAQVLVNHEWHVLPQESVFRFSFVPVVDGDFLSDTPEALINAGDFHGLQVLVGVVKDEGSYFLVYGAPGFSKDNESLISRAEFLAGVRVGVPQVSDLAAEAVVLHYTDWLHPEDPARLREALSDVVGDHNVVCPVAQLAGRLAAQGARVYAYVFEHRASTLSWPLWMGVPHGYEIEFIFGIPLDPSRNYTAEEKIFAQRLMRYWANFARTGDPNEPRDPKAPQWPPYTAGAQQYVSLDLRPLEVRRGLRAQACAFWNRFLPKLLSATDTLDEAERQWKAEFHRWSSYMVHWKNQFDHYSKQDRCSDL

[5] = target: T2, Amine oxidase [flavin-containing] A; assay: Inhibition of human recombinant MAOA using p-tyramine as substrate measured for 1 hr by horse-radish peroxidase/amplex red-based fluorometric method
Method in brief: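 Human recombinant MAO-A (360 mU/mL) pre-incubated 30 min at 37 °C with serial inhibitor dilutions. Reaction started with 1 mM p-tyramine, 40 U/mL HRP and 25 μM Amplex UltraRed (final) in 0.25 mM sodium phosphate pH 7.4. Resorufin fluorescence (ex 530/em 590) read continuously ≥1 h. Water controls, no-substrate blanks. IC50 from dose-response curves; mean ± S.E.M., ≥3 experiments in triplicate.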

[6] = target: T2, Amine oxidase [flavin-containing] A; assay: Inhibition of human recombinant MAOA using p-tyramine as substrate preincubated for 15 mins followed by substrate addition measured for 1 hr by horse-radish peroxidase/amplex red-based fluorometric method
Method in brief: (§1)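 Time-dependent series: hrMAO-A pre-incubated with increasing inhibitor concentrations for varied times (0–240 min) before addition of p-tyramine. Fluorometric HRP/Amplex UltraRed read-out as in the standard assay (1 mM p-tyramine, pH 7.4 phosphate, ex 530/em 590). IC50 derived from a dose-response curve at each pre-incubation time.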

[7] = target: T2, Amine oxidase [flavin-containing] A; assay: Inhibition of human recombinant MAOA using p-tyramine as substrate preincubated for 60 mins followed by substrate addition measured for 1 hr by horse-radish peroxidase/amplex red-based fluorometric method; method in brief: as §1
[8] = target: T2, Amine oxidase [flavin-containing] A; assay: Inhibition of human recombinant MAOA using p-tyramine as substrate preincubated for 120 mins followed by substrate addition measured for 1 hr by horse-radish peroxidase/amplex red-based fluorometric method; method in brief: as §1
[9] = target: T2, Amine oxidase [flavin-containing] A; assay: Inhibition of human recombinant MAOA using p-tyramine as substrate preincubated for 180 mins followed by substrate addition measured for 1 hr by horse-radish peroxidase/amplex red-based fluorometric method; method in brief: as §1
[10] = target: T2, Amine oxidase [flavin-containing] A; assay: Inhibition of human recombinant MAOA using p-tyramine as substrate preincubated for 240 mins followed by substrate addition measured for 1 hr by horse-radish peroxidase/amplex red-based fluorometric method; method in brief: as §1
[11] = Metal chelating activity of the compound assessed as compound-Zn2+ complex formation at 10 uM after 15 hrs by UV-Vis spectrophotometric method; type: physicochemical
Method in brief: (§2)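 Run in distilled water at room temperature: UV-Vis spectra (220–300 nm, 1 cm quartz) of 10 μM compound with CuSO4 or ZnSO4 at 1–5 μM. Complexation followed at 262 nm. Stoichiometry by Job's method: 21 mixtures, total concentration 10 μM, proportions varied 0–100%.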

[12] = Metal chelating activity of the compound assessed as compound-Cu2+ complex formation at 10 uM after 5 mins by UV-Vis spectrophotometric method; type: physicochemical; method in brief: as §2
Acetylcholinesterase [13] = target: T4, Acetylcholinesterase; assay: Mixed-type inhibition of human recombinant AChE expressed in HEK293 cells using acetylthiocholine iodide as substrate preincubated for 30 mins followed by substrate addition measured after 30 mins by Lineweaver-Burk plot analysis
Cholinesterase [14] = target: T1, Cholinesterase; assay: Mixed-type inhibition of human recombinant BuChE expressed in HEK293 cells using S-butyrylthiocholine iodide as substrate preincubated for 30 mins followed by substrate addition measured after 30 mins by Lineweaver-Burk plot analysis

C#CCN(CCCC1CCN(Cc2ccccc2)CC1)Cc1ccc2cccc(O)c2n1
IC50 (Cholinesterase [1]): 0.023 µM | IC50 [2]: 37 µM | IC50 [3]: > 100 µM | IC50 (Acetylcholinesterase [4]): 1.5 µM

C#CCN(C)CCCOc1ccc(Cl)cc1Cl [CLORGILINE]
IC50 (Cholinesterase [1]): > 500 µM | IC50 (Acetylcholinesterase [4]): > 500 µM

C#CCN(Cc1ccc2cccc(O)c2n1)CC1CCN(Cc2ccccc2)CC1
IC50 (Cholinesterase [1]): 0.064 µM | IC50 [2]: 46.5 µM | IC50 [3]: > 100 µM | IC50 (Acetylcholinesterase [4]): 9.7 µM

C#CCN(Cc1ccc2cccc(O)c2n1)C(C#N)CC1CCN(Cc2ccccc2)CC1 (centres undefined)
IC50 (Cholinesterase [1]): 0.002 µM | IC50 [2]: 12.2 µM | IC50 [3]: > 100 µM | IC50 (Acetylcholinesterase [4]): 3.3 µM

C#CCN(C)[C@H](C)Cc1ccccc1 [SELEGILINE]
IC50 (Cholinesterase [1]): > 500 µM | IC50 (Acetylcholinesterase [4]): > 500 µM

C#CCN(CCC1CCN(Cc2ccccc2)CC1)Cc1ccc2cccc(O)c2n1
IC50 (Cholinesterase [1]): 0.079 µM | IC50 [2]: 35.6 µM | IC50 [3]: > 100 µM | IC50 (Acetylcholinesterase [4]): 4.1 µM

C#CCN(Cc1ccc2cccc(O)c2n1)C(C#N)C1CCN(Cc2ccccc2)CC1 (centres undefined)
IC50 (Cholinesterase [1]): 0.03 µM | IC50 [2]: 10.2 µM | IC50 [3]: > 100 µM | IC50 (Acetylcholinesterase [4]): 64.2 µM

C#CCN(Cc1ccc(O)c2ncccc12)C(C#N)CCC1CCN(Cc2ccccc2)CC1 (centres undefined)
IC50 (Cholinesterase [1]): 2.1 µM | IC50 [2]: 6.7 µM | IC50 [3]: 11.8 µM | IC50 (Acetylcholinesterase [4]): 0.35 µM

C#CCN(Cc1ccc2cccc(O)c2n1)C(C#N)CCC1CCN(Cc2ccccc2)CC1 (centres undefined)
IC50 (Cholinesterase [1]): 0.039 µM | Ki (Cholinesterase [1]): 0.052 µM | IC50 [2]: 6.2 to 10.1 µM | IC50 [3]: > 100 µM | IC50 (Acetylcholinesterase [4]): 0.029 µM | Ki (Acetylcholinesterase [4]): 0.015 µM | IC50 [5]: 187 µM | IC50 [6]: 20.8 µM | IC50 [7]: 3.8 µM | IC50 [8]: 1.9 µM | IC50 [9]: 1.6 µM | IC50 [10]: 1.1 µM | Activity [11]: Active | Activity [12]: Active | Ki (Acetylcholinesterase [13]): 0.0149 µM | Ki (Cholinesterase [14]): 0.0525 µM
